Yeast life ext: compounds extending yeast replicative lifespan, primary screen, S. cerevisiae, OD615; S. cerevisiae growth with nicotinamide; deaD strain in restrictive glucose medium; inhibition of the nicotinamide effect, % at 10 µM; 130,000 compounds, 0.68% hits;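 active = inhibition above a set limit, placed 3 SD over the median of all compounds, cut at about 26% in these data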
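Material: Modified budding yeast, DeaD strain | Medium: Restrictive glucose medium | Probe or stimulus: 1.5 mM nicotinamide | Dosing: Single dose 10 µM compound, 0.25% DMSO | Times: 48 h at 30 °C | Technique: OD615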
TNAP act hi DEA: TNAP activators at high phosphate acceptor level, primary screen, biochemical, luminescence, uHTS. purified TNAP, CDP-star luminescence, 1 M DEA, 30 min; hits give high values; 0 = EDTA background, 1 = DMSO-only activity. activation factor at 20 µM. 200,000 tested, under 10 active;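 active = activation factor at least 2 at 20 µM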
Target sequence (P05186 whole entry, looked up): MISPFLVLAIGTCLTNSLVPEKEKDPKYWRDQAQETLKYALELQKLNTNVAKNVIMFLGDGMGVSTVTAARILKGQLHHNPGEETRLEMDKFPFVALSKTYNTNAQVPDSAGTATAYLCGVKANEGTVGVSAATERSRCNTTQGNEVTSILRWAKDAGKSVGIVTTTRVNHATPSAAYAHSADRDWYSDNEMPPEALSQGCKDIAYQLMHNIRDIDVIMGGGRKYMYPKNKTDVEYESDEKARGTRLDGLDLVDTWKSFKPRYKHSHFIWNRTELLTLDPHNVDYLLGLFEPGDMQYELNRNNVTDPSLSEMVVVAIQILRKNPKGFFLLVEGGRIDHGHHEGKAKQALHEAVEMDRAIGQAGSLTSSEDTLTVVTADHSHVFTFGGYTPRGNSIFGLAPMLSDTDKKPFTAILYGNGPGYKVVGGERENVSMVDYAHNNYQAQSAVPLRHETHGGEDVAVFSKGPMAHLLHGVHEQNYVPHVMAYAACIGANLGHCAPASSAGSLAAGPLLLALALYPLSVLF
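Dosing: 20 µM single point. System: human TNAP. Amount: TNAP 1/800 final. Incubation: 30 min, room temperature. Read-out: TNAP activation factor scaled between EDTA and DMSO control wells. Signal: luminescence from CDP-star hydrolysis. Medium: 1 M DEA, pH 9.8, Mg2+, Zn2+. Control set: EDTA negative control, DMSO positive control.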
BB579 growth dn: growth inhibitors of yeast BB579 in restrictive medium, primary screen, yeast lifespan-shortening project, S. cerevisiae | OD615, 48 h | inhibition, % at 10 µM | 140,000 compounds, 0.51% hits;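 active = inhibition above a set limit, 3 SD over the mean compound inhibition, cut at about 44% in these data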
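controls = amphotericin B 10 µg/mL, positive | assay system = DeaD yeast strain BB579 | schedule = 48 h compound exposure at 30 °C after 4 h preincubation | detection = OD615 turbidity measurement | medium = restrictive CSMM-D medium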
RAM inhibit: inhibitors of the yeast RAM network, primary screen, dse1pr::URA3 reporter, 5-FOA selection. S. cerevisiae dse1pr::URA3 reporter, 5-FOA growth OD615, 2 d; analog-sensitive cbk1-as2 kinase mutant strain. 190,000 compounds, 1.8% hits. inhibition, % at 50 µM;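 active = inhibition above a set limit, 3 SD over mean compound inhibition, cut at about 8.4% in these data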;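 also: inhibition rescues growth on 5-FOA so higher OD means more RAM inhibition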
TNAP inh noacc: human TNAP enzyme inhibitors, primary screen, biochemical, luminescent, no phosphate acceptor, uHTS; 200,000 compounds, 0.26% hits; AID 1012, 2008; purified TNAP, CDP-star luminescence, 30 min; inhibition, % at 20 µM;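 active = tissue-nonspecific alkaline phosphatase inhibition above about 50% at 20 µM in the single-dose screen, limit read from the data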
TNAP inh hiacc: human TNAP enzyme inhibitors, primary screen, biochemical, luminescent, high phosphate acceptor level, uHTS; purified TNAP, CDP-star luminescence, 1 M DEA; 200,000 compounds, 0.03% hits; AID 1135, 2008; inhibition, % at 20 µM;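 active = over 50% inhibition of tissue-nonspecific alkaline phosphatase at 20 µM in the single-dose screen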
RAM efflux-def: 5-FOA growth of efflux-deficient control yeast, dose response, counter-screen for RAM network inhibitor project, S. cerevisiae, OD615 | shares compounds with RAM inhibit | max inhibition, % | 1,200 tested, under 10 active | S. cerevisiae efflux-deficient reporter strain, 5-FOA growth OD615, 2 days; call rule not given here
Each line names hits and unclear results; the compound was inactive in the other large screens (follow-up assays come after a bar, where shown). An excerpt weighted towards active compounds, which were near 2.8% of everything screened.

CCCOc1ccc(/C=N/Nc2ccccc2[N+](=O)[O-])c(OCCC)c1	RAM inhibit 16.0 | RAM efflux-def inactive
O=C(/C=C/c1cccc([N+](=O)[O-])c1)NCCSCc1cccc(Cl)c1	RAM inhibit 11.5 | RAM efflux-def inactive
CN(C)C(=O)c1nc2ccc(Cl)cn2c1CNCc1ccccc1OC(F)(F)F	none (no result: Yeast life ext, BB579 growth dn)
O=S(=O)(c1ccccc1)N1CCN=C1SCc1ccc(Cl)c(Cl)c1	RAM inhibit 12 | RAM efflux-def inactive
COc1ccc(NC(=O)COC(=O)c2cnccn2)cc1Cl	none
CCSC1=N/C(=C\c2ccc3c(c2)OCO3)C(=O)S1	RAM inhibit 15 | RAM efflux-def inactive
CCC(C)(C)NC(=O)CCCSc1nc2ccccc2s1	none (no result: Yeast life ext, BB579 growth dn)
COc1ccc(S(=O)(=O)N(Cc2ccccc2)Cc2nc(-c3ccccc3)no2)cc1	RAM inhibit 11.5 | RAM efflux-def inactive
CCN(C(=S)Nc1ccccc1F)C1CCCCC1	none
COc1ccc(C(=O)Nc2cc(OC)c(Cl)cc2OC)cc1	RAM inhibit 11 (no result: Yeast life ext, BB579 growth dn) | RAM efflux-def inactive
Cn1c(=O)c(/C=C/c2ccc(F)cc2)nc2ccccc21	RAM inhibit 14 (no result: Yeast life ext, BB579 growth dn) | RAM efflux-def inactive
COC(=O)Cc1cc(=O)n2[nH]c(C(F)(F)F)nc2n1	none
COc1cc(/C=N/Nc2ccc(Cl)cc2)ccc1OC(=O)c1cccs1	RAM inhibit 11.8 | RAM efflux-def inactive
CCOCCOC(=O)C(C)Oc1ccc(Oc2nc(Cl)ccc2Cl)cc1 (stereo unspecified)	RAM inhibit 13 (no result: Yeast life ext, BB579 growth dn) | RAM efflux-def inactive
CCc1ccccc1N1CCN(S(=O)(=O)c2cc(OC)ccc2OC)CC1	RAM inhibit 13.0 | RAM efflux-def inactive
Cc1ccc(Cl)cc1N1CCN(C(=S)NCCc2ccccc2)CC1	RAM inhibit 13.0 (no result: Yeast life ext, BB579 growth dn) | RAM efflux-def inactive
COc1cccc(CSc2nc3cc4c(cc3cc2C)OCCO4)c1	RAM inhibit 18 | RAM efflux-def inactive
O=C(O)CCC(=O)Nc1sc2c(c1C(=O)Nc1ccccc1)CCCCC2	none (no result: Yeast life ext, BB579 growth dn)
COC(=O)c1ccc(-n2nnnc2SCC(=O)Nc2ccccc2C(=O)OC)cc1	none
CC(C)N1CCN(Cc2ccoc2)CC1CCO (stereo unspecified)	none (no result: Yeast life ext, BB579 growth dn)
COc1cccc(CNC(=O)CCC2CCCN(Cc3cc4ccccc4o3)C2)c1 (stereo unspecified)	none (no result: Yeast life ext, BB579 growth dn)
O=C1C=C(Nc2ccc(Cl)cc2)C(=O)N1c1ccc(Cl)cc1	none
CSc1nnc(-c2ccco2)c(-c2ccco2)n1	none
O=C(c1cccc(Cl)c1)N1CCCC(c2ccc(Cl)cc2)=N1	RAM inhibit 16.9 | RAM efflux-def inactive
CC(=O)NC1(NC(C)=O)CCN(C)CC1	none (no result: Yeast life ext, BB579 growth dn)
COc1cc2c(=O)n(Cc3ccco3)c(=O)n(CC(=O)c3ccc(Br)cc3)c2cc1OC	RAM inhibit 12 | RAM efflux-def inactive
CC(=O)c1ccc(OC(=O)CCN2c3ccccc3Sc3ccccc32)cc1	RAM inhibit 11.4 | RAM efflux-def inactive
COc1cc(OC)cc(-c2nnc(Nc3nc4c(F)cccc4s3)o2)c1	none
CSc1nnc2c3ccccc3c3ccccc3c2n1	RAM inhibit 12.9 | RAM efflux-def inactive
Fc1ccccc1C1c2cccn2CCN1C(=S)Nc1ccc(Br)cc1 (stereo unspecified)	none (no result: Yeast life ext, BB579 growth dn)
O=C(CN(c1cccc(C(F)(F)F)c1)S(=O)(=O)c1ccc(Cl)c([N+](=O)[O-])c1)NCc1ccccc1	none
S=C(c1ccc(-c2ccccc2Cl)o1)N1CCOCC1	RAM inhibit 12.4 | RAM efflux-def inactive
COc1ccc(C(=O)N[C@H](C(=O)NCC2CCCCC2)C(C)C)cc1	none
